Values after ≈ are worked out from the molar mass of the structure shown. Active and inactive are the calls of the source. The rule behind the calls is not given here.
What was measured:
Candida albicans [1] = assay: Antifungal activity against Candida albicans ATCC 10231 assessed as growth inhibition at 1 mg/mL after 48 hrs by agar-cup diffusion method; format: functional; conditions: ATCC 10231, 48 h, read-out: DIZ
Outline: (§1)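 Agar-cup diffusion: 1 mL of 6 h broth culture seeded per 100 mL molten sterile agar at 45 °C and poured into plates. 8 mm cups cut, each filled with 0.1 mL of 1 mg/mL test solution. Incubated 37 °C for 24 h, 48 h for C. albicans. DMSO control per organism. Inhibition zone diameter in mm, mean of three measurements.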

Escherichia coli [2] = assay: Antibacterial activity against Escherichia coli ATCC 25922 assessed as growth inhibition at 1 mg/mL after 24 hrs by agar-cup diffusion method; format: functional; conditions: ATCC 25922, 24 h, read-out: DIZ; outline: as §1
Bacillus spizizenii [3] = assay: Antibacterial activity against Bacillus subtilis ATCC 6633 assessed as growth inhibition at 1 mg/mL after 24 hrs by agar-cup diffusion method; format: functional; conditions: ATCC 6633, 24 h, read-out: DIZ; outline: as §1
Aspergillus niger = assay: Antifungal activity against Aspergillus niger assessed as growth inhibition at 1 mg/mL after 24 hrs by agar-cup diffusion method; format: functional, organism-based; outline: as §1
Candida albicans [4] = assay: Fungicidal activity against Candida albicans ATCC 10231 after 18 hrs; format: functional; conditions: ATCC 10231, 18 h
Outline: (§2)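 Continuation of the broth-dilution MIC test. A loopful from each tube without visible growth spread on a quarter of a Mueller-Hinton agar plate and incubated 18 h. Lowest concentration giving no growth on subculture taken as the MBC.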

Candida albicans [5] = assay: Antifungal activity against Candida albicans ATCC 10231 assessed as growth inhibition after 48 hrs by two-fold serial dilution assay; format: functional; conditions: ATCC 10231, 48 h
Outline: (§3)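 Twofold serial broth dilution run on compounds giving inhibition zones of 13 mm or more. Organisms pre-grown in suitable broth at 37 °C, 24 h for bacteria and 48 h for fungi. Dilution series 200, 100, 50, 25, 12.5, 6.25. Each 5 mL tube inoculated with 0.1 mL and incubated 37 °C for 48 h. Tubes scored for presence or absence of growth.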

Escherichia coli [6] = assay: Bactericidal activity against Escherichia coli ATCC 25922 after 18 hrs; format: functional; conditions: ATCC 25922, 18 h; outline: as §2
Escherichia coli [7] = assay: Antibacterial activity against Escherichia coli ATCC 25922 assessed as growth inhibition after 48 hrs by two-fold serial dilution assay; format: functional; conditions: ATCC 25922, 48 h; outline: as §3
Bacillus spizizenii [8] = assay: Bactericidal activity against Bacillus subtilis ATCC 6633 after 18 hrs; format: functional; conditions: ATCC 6633, 18 h; outline: as §2
Bacillus spizizenii [9] = assay: Antibacterial activity against Bacillus subtilis ATCC 6633 assessed as growth inhibition after 48 hrs by two-fold serial dilution assay; format: functional; conditions: ATCC 6633, 48 h; outline: as §3
Staphylococcus aureus [10] = assay: Bactericidal activity against Staphylococcus aureus ATCC 6538 after 18 hrs; format: functional; conditions: ATCC 6538, 18 h; outline: as §2
Staphylococcus aureus [11] = assay: Antibacterial activity against Staphylococcus aureus ATCC 6538 assessed as growth inhibition after 48 hrs by two-fold serial dilution assay; format: functional; conditions: ATCC 6538, 48 h; outline: as §3
Staphylococcus aureus [12] = assay: Antibacterial activity against Staphylococcus aureus ATCC 6538 assessed as growth inhibition at 1 mg/mL after 24 hrs by agar-cup diffusion method; format: functional; conditions: ATCC 6538, 24 h, read-out: DIZ; outline: as §1
Pseudomonas aeruginosa = assay: Antibacterial activity against Pseudomonas aeruginosa ATCC 27853 assessed as growth inhibition at 1 mg/mL after 24 hrs by agar-cup diffusion method; format: functional; conditions: ATCC 27853, 24 h, read-out: DIZ; outline: as §1

- MIC (Candida albicans [5]): 100 µg/mL (≈ 354 µM)
- MIC (Escherichia coli [7]): 100 µg/mL (≈ 354 µM)
- MIC (Bacillus spizizenii [9]): 100 µg/mL (≈ 354 µM)
- MIC (Staphylococcus aureus [11]): 100 µg/mL (≈ 354 µM)
Compound: CCOC(=O)c1sc(NC(=O)C(F)(F)F)nc1C
- zone of inhibition at 1000 µg/mL (Candida albicans [1]): > 13 mm
- zone of inhibition at 1000 µg/mL (Escherichia coli [2]): > 13 mm
- zone of inhibition at 1000 µg/mL (Bacillus spizizenii [3]): > 13 mm
- growth inhibition (GI) (Aspergillus niger): inactive
- MFC (Candida albicans [4]): 100 µg/mL (≈ 354 µM)
- MBC (Escherichia coli [6]): 100 µg/mL (≈ 354 µM)
- MBC (Bacillus spizizenii [8]): 100 µg/mL (≈ 354 µM)
- MBC (Staphylococcus aureus [10]): 100 µg/mL (≈ 354 µM)
- zone of inhibition at 1000 µg/mL (Staphylococcus aureus [12]): > 13 mm
- zone of inhibition at 1000 µg/mL (Pseudomonas aeruginosa): > 13 mm
